Converted amounts (≈) assume the structure as drawn. Bounds are passed on as bounds.

In series [1] the test system is Staphylococcus aureus. Kind of series: Antibacterial activity against Staphylococcus aureus ATCC 25923 assessed as inhibition of bacterial growth incubated for 18 to 20 hrs by broth microdilution method. The format is functional. The following applies: time 18-20 hrs. A digest of the protocol:
(§1)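 Broth microdilution per CLSI. Inoculum at 0.5 McFarland, diluted in cation-adjusted Mueller Hinton broth to about 5 × 10^5 CFU/mL. Serial compound dilutions incubated aerobically at 37° C for 18–20 hours. MIC taken as the lowest concentration completely inhibiting visible growth.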
(Dilution methods test growth across graded concentrations, often in twofold steps.)

Series [2] relates to Staphylococcus aureus. Kind of series: Antibacterial activity against Staphylococcus aureus MRSA ATCC 33592 assessed as inhibition of bacterial growth incubated for 18 to 20 hrs by broth microdilution method. The format is functional. To be noted: time 18-20 hrs. A digest of the protocol:
as §1

The nature of series [3]: Toxicity in Balb/c mouse infected with methicillin-resistant Staphylococcus aureus USA300 assessed as chronic inflammatory response administered topically twice daily 2 days post infection and measured after 5 days post compound treatment by H and E staining based histopathological analysis. The following applies: in vivo, topical_or_ocular, 120 h, time 5 day. Put shortly: (§2)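 MRSA USA300-infected punch wounds in mice, n=5. Topical 2% agent or petroleum jelly vehicle twice daily from day 2 for 5 days. The left wound was formalin-fixed, cut into 4-μm sections and H&E-stained. Whole slides were scanned and assessed by a board-certified veterinary pathologist for necrosis, inflammation, haemorrhage and related features.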

A short description of series [4]: Toxicity in Balb/c mouse infected with methicillin-resistant Staphylococcus aureus USA300 assessed as hemorrhage administered topically twice daily 2 days post infection and measured after 5 days post compound treatment by H and E staining based histopathological analysis. To be noted: in vivo, topical_or_ocular, 120 h, time 5 day. A digest of the protocol: as §2

A short description of series [5]: Toxicity in Balb/c mouse infected with methicillin-resistant Staphylococcus aureus USA300 assessed as necrosis administered topically twice daily 2 days post infection and measured after 5 days post compound treatment by H and E staining based histopathological analysis. To be noted: in vivo, topical_or_ocular, 120 h, time 5 day. A digest of the protocol:
as §2

Series [6] is described as follows: In vivo antibacterial activity against methicillin-resistant Staphylococcus aureus USA300 infected in Balb/c mouse model assessed as reduction in bacterial infection in skin wounds administered topically twice daily 2 days post infection and measured after 5 days post compound treatment by CFU counting. To be noted: time 5 day. Details: scale not given: the % may be the effect or the level left.

A short description of series [7]: In vivo antibacterial activity against methicillin-resistant Staphylococcus aureus USA300 infected Balb/c mouse model assessed as reduction in bacterial infection in skin wounds at 25 mg/kg , ip administered 2 days post infection once daily and measured after 5 days post compound treatment by histopathological analysis. Details: scale not given: the % may be the effect or the level left. To be noted: time 5 day.

Series [8] can be described thus: Toxicity in Balb/c mouse infected with methicillin-resistant Staphylococcus aureus USA300 assessed as chronic inflammatory response at 25 mg/kg, ip administered 2 days post infection twice daily and measured after 5 days post compound treatment by H and E staining based histopathological analysis. In kind it is organism-based. To be noted: in vivo, 120 h, time 5 day.

The nature of series [9]: Toxicity in Balb/c mouse infected with methicillin-resistant Staphylococcus aureus USA300 assessed as necrosis at 25 mg/kg, ip administered 2 days post infection twice daily and measured after 5 days post compound treatment by H and E staining based histopathological analysis. The following applies: in vivo, 120 h, time 5 day. The format is organism-based.
Series [10] can be described thus: Toxicity in Balb/c mouse infected with methicillin-resistant Staphylococcus aureus USA300 assessed as hemorrhage at 25 mg/kg, ip administered 2 days post infection twice daily and measured after 5 days post compound treatment by H and E staining based histopathological analysis. The following applies: in vivo, 120 h, time 5 day. In kind it is organism-based.

As a reminder, the MIC is the least concentration at which growth counts as inhibited. Consider `O=C(Nc1nnc(-c2ccc(C(F)(F)F)cc2)o1)c1ccc(S(=O)(=O)N2CCCC2)cc1`, for which the minimum inhibitory concentration (MIC) with Staphylococcus aureus [1] and with Staphylococcus aureus [2] was 2 µg/mL (≈ 4.29 µM) throughout.

For `CN(C)S(=O)(=O)c1ccc(C(=O)Nc2nnc(-c3ccc(C(F)(F)F)cc3)o2)cc1`, the minimal inhibitory concentration (MIC) in the series on Staphylococcus aureus [1] and with Staphylococcus aureus [2] was 16 µg/mL (≈ 36.3 µM) each time.

`C/C(=C\C(=O)OCCCCCCCCC(=O)O)C[C@@H]1OC[C@H](C[C@@H]2O[C@H]2[C@@H](C)[C@H](C)O)[C@@H](O)[C@H]1O` [MUPIROCIN]: the Activity entry in [3] is listed as “Toxic”; in [4] it was “Toxic”; in series [5] it was “Toxic”; in [6], 98.8%.

`O=C(Nc1nnc(-c2ccc(C(F)(F)F)cc2)o1)c1ccc(S(=O)(=O)NC2CC2)cc1`: the MIC with Staphylococcus aureus [1] and with Staphylococcus aureus [2] was 4 µg/mL (≈ 8.84 µM) throughout.

For `CC1CCN(S(=O)(=O)c2ccc(C(=O)Nc3nnc(-c4ccc(C(F)(F)F)cc4)o3)cc2)CC1`, the minimum inhibitory concentration (MIC) in the series with Staphylococcus aureus [1] and with Staphylococcus aureus [2] was 1 µg/mL (≈ 2.02 µM) in each case.

With `O=C(Nc1nnc(-c2ccc(C(F)(F)F)cc2)o1)c1ccc(S(=O)(=O)N2CCCCC2)cc1`, the minimum inhibitory concentration (MIC) in the series with Staphylococcus aureus [1] and with Staphylococcus aureus [2] was 2 µg/mL (≈ 4.16 µM) in each case.

`CC1CCCCN1S(=O)(=O)c1ccc(C(=O)Nc2nnc(-c3ccc(C(F)(F)F)cc3)o2)cc1` (stereo unspecified): the MIC with Staphylococcus aureus [1] and in the series with Staphylococcus aureus [2] was 2 µg/mL (≈ 4.04 µM) throughout.

In the case of `CC1CCCN(S(=O)(=O)c2ccc(C(=O)Nc3nnc(-c4ccc(C(F)(F)F)cc4)o3)cc2)C1` (stereo unspecified), the MIC in the series on Staphylococcus aureus [1] and with Staphylococcus aureus [2] was 2 µg/mL (≈ 4.04 µM) each time.

As to `O=C(Nc1nnc(-c2ccc(C(F)(F)F)cc2)o1)c1ccc(S(=O)(=O)N2C[C@@H]3CC[C@H]2C3)cc1`, the minimum inhibitory concentration (MIC) in the series with Staphylococcus aureus [1] and in the series with Staphylococcus aureus [2] was 2 µg/mL (≈ 4.06 µM) throughout.

Turning to `C[C@@H]1C[C@H](C)CN(S(=O)(=O)c2ccc(C(=O)N(C)c3nnc(-c4ccc(C(F)(F)F)cc4)o3)cc2)C1`, the MIC in the series with Staphylococcus aureus [1] and with Staphylococcus aureus [2] was greater than 64 µg/mL in each case.

As to `CCC[C@@H]1C[C@@H](C(=O)N[C@@H]([C@H]2O[C@H](SC)[C@H](O)[C@@H](O)[C@H]2O)[C@H](C)Cl)N(C)C1` [CLINDAMYCIN], the Activity in series [7] was 93.4%; in [8], “Toxic”; in series [9], “Toxic”; in series [10], “Toxic”.

The values are drawn from ChEMBL document CHEMBL5154895, “Mechanistic Studies and In Vivo Efficacy of an Oxadiazole-Containing Antibiotic” (J Med Chem, 2022).
